Experimental data as given in ChEMBL document CHEMBL1150247, “Structural determinants for affinity enhancement of a dual antagonist peptide entry inhibitor of human immunodeficiency virus type-1” (J Med Chem, 2008).

Tests used:
[1] = Binding affinity to immobilized HIV1 YU2 gp120 by surface plasmon resonance method; parameters: species or system Human immunodeficiency virus 1
Procedure, shortened: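 YU2 gp120 (Drosophila S2-expressed, F105-affinity purified) amine-coupled to CM5 chip (~4000 RU); peptides in PBS injected at 15 μL/min, 5 min association, 5 min dissociation. Buffer and anti-IL5Rα 2B6R control-surface responses subtracted; kinetic constants fitted in BIAevaluation.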

[2] = Inhibition of HIV1 YU2 gp120 binding to immobilized CD4 induced 17b monoclonal antibody by surface plasmon resonance method; parameters: species or system Human immunodeficiency virus 1
[3] = Cytotoxicity against CCR5 expressing human P4 cells after 2 hrs by MTT assay; format: cell-based; settings: p4, 2 h
Procedure, shortened: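 P4-CCR5 cells seeded 4×10^4/well ~18 h ahead, exposed 2 h to varying peptide concentrations, washed, then viability by MTT; triplicate in two independent assays.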

[4] = tested on: Human immunodeficiency virus 1; test: Antiviral activity against HIV1 BaL in CCR5 expressing P4 cells after 2 hrs; format: functional, organism-based; settings: Human immunodeficiency virus 1, BaL, P4, 2 h
Procedure, shortened: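 P4-CCR5 cells (DMEM, 10% FBS, puromycin) seeded 1.2×10^4/well ~18 h ahead; exposed 2 h to HIV-1 BaL plus peptide, washed, cultured 46 more h; infection read by β-galactosidase reporter assay. Infectivity relative to mock-treated infected cells; IC50 from sigmoidal dose-response fit; two independent experiments combined.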

[5] = Inhibition of HIV1 YU2 gp120 binding to immobilized CD4 by surface plasmon resonance method; parameters: species or system Human immunodeficiency virus 1
[6] = Inhibition of HIV1 YU2 gp120 binding to immobilized CD4 binding site specific F105 monoclonal antibody by surface plasmon resonance method; parameters: species or system Human immunodeficiency virus 1
[7] = Inhibition of HIV1 YU2 gp120 binding to immobilized CD4 binding site specific b6 monoclonal antibody by surface plasmon resonance method; parameters: species or system Human immunodeficiency virus 1
[8] = Inhibition of HIV1 YU2 gp120 binding to immobilized CD4 binding site specific immunoglobulin G b12 monoclonal antibody by surface plasmon resonance method; parameters: species or system Human immunodeficiency virus 1

## CC[C@H](C)[C@H](NC(=O)[C@@H](N)CCCNC(=N)N)C(=O)N[C@@H](CC(N)=O)C(=O)N[C@@H](CC(N)=O)C(=O)N[C@H](C(=O)N1C[C@H](n2cc(-c3ccccc3)nn2)C[C@H]1C(=O)N[C@@H](Cc1c[nH]c2ccccc12)C(=O)N[C@@H](CO)C(=O)N[C@@H](CCC(=O)O)C(=O)N[C@@H](C)C(=O)N[C@@H](CCSC)C(=O)N[C@@H](CCSC)C(=O)O)[C@@H](C)CC
[1]
  Kd: 2700 nM

## CC[C@H](C)[C@H](NC(=O)[C@@H](N)CCCNC(=N)N)C(=O)N[C@@H](CC(N)=O)C(=O)N[C@@H](CC(N)=O)C(=O)N[C@H](C(=O)N1C[C@@H](n2cc(-c3ccc(N)cc3)nn2)C[C@H]1C(=O)N[C@@H](Cc1c[nH]c2ccccc12)C(=O)N[C@@H](CO)C(=O)N[C@@H](CCC(=O)O)C(=O)N[C@@H](C)C(=O)N[C@@H](CCSC)C(=O)N[C@@H](CCSC)C(=O)O)[C@@H](C)CC
[1]
  Kd: 437 nM

## CC[C@H](C)[C@H](NC(=O)[C@@H](N)CCCNC(=N)N)C(=O)N[C@@H](CC(N)=O)C(=O)N[C@@H](CC(N)=O)C(=O)N[C@H](C(=O)N1C[C@@H](n2cc(-c3cccc(C)c3)nn2)C[C@H]1C(=O)N[C@@H](Cc1c[nH]c2ccccc12)C(=O)N[C@@H](CO)C(=O)N[C@@H](CCC(=O)O)C(=O)N[C@@H](C)C(=O)N[C@@H](CCSC)C(=O)N[C@@H](CCSC)C(=O)O)[C@@H](C)CC
[1]
  Kd: 83 nM

## CC[C@H](C)[C@H](NC(=O)[C@@H](N)CCCNC(=N)N)C(=O)N[C@@H](CC(N)=O)C(=O)N[C@@H](CC(N)=O)C(=O)N[C@H](C(=O)N1C[C@@H](n2cc(-c3cc(C)ccc3C)nn2)C[C@H]1C(=O)N[C@@H](Cc1c[nH]c2ccccc12)C(=O)N[C@@H](CO)C(=O)N[C@@H](CCC(=O)O)C(=O)N[C@@H](C)C(=O)N[C@@H](CCSC)C(=O)N[C@@H](CCSC)C(=O)O)[C@@H](C)CC
[1]
  Kd: 741 nM

## CC[C@H](C)[C@H](NC(=O)[C@@H](N)CCCNC(=N)N)C(=O)N[C@@H](CC(N)=O)C(=O)N[C@@H](CC(N)=O)C(=O)N[C@H](C(=O)N1C[C@@H](n2cc(-c3ccc(OC)cc3)nn2)C[C@H]1C(=O)N[C@@H](Cc1c[nH]c2ccccc12)C(=O)N[C@@H](CO)C(=O)N[C@@H](CCC(=O)O)C(=O)N[C@@H](C)C(=O)N[C@@H](CCSC)C(=O)N[C@@H](CCSC)C(=O)O)[C@@H](C)CC
[1]
  Kd: 154 nM

## CC[C@H](C)[C@H](NC(=O)[C@@H](N)CCCNC(=N)N)C(=O)N[C@@H](CC(N)=O)C(=O)N[C@@H](CC(N)=O)C(=O)N[C@H](C(=O)N1C[C@@H](n2cc(-c3cc(C)c(C)cc3C)nn2)C[C@H]1C(=O)N[C@@H](Cc1c[nH]c2ccccc12)C(=O)N[C@@H](CO)C(=O)N[C@@H](CCC(=O)O)C(=O)N[C@@H](C)C(=O)N[C@@H](CCSC)C(=O)N[C@@H](CCSC)C(=O)O)[C@@H](C)CC
[1]
  Kd: 160 nM

## CCc1ccc(-c2cn([C@H]3C[C@@H](C(=O)N[C@@H](Cc4c[nH]c5ccccc45)C(=O)N[C@@H](CO)C(=O)N[C@@H](CCC(=O)O)C(=O)N[C@@H](C)C(=O)N[C@@H](CCSC)C(=O)N[C@@H](CCSC)C(=O)O)N(C(=O)[C@@H](NC(=O)[C@H](CC(N)=O)NC(=O)[C@H](CC(N)=O)NC(=O)[C@@H](NC(=O)[C@@H](N)CCCNC(=N)N)[C@@H](C)CC)[C@@H](C)CC)C3)nn2)cc1
[2]
  IC50: 177 nM
[3]
  Activity: Non-toxic
[4]
  IC50: 418 nM
[1]
  Kd: 9 nM
[5]
  IC50: 146 nM
[6]
  IC50: 137 nM
[7]
  IC50: 235 nM
[8]
  IC50: 191 nM

## CC[C@H](C)[C@H](NC(=O)[C@@H](N)CCCNC(=N)N)C(=O)N[C@@H](CC(N)=O)C(=O)N[C@@H](CC(N)=O)C(=O)N[C@H](C(=O)N1C[C@@H](n2cc(-c3cccc4ccccc34)nn2)C[C@H]1C(=O)N[C@@H](Cc1c[nH]c2ccccc12)C(=O)N[C@@H](CO)C(=O)N[C@@H](CCC(=O)O)C(=O)N[C@@H](C)C(=O)N[C@@H](CCSC)C(=O)N[C@@H](CCSC)C(=O)O)[C@@H](C)CC
[1]
  Kd: 54 nM

## CC[C@H](C)[C@H](NC(=O)[C@@H](N)CCCNC(=N)N)C(=O)N[C@@H](CC(N)=O)C(=O)N[C@@H](CC(N)=O)C(=O)N[C@H](C(=O)N1C[C@@H](n2cc(-c3ccc(C)cc3)nn2)C[C@H]1C(=O)N[C@@H](Cc1c[nH]c2ccccc12)C(=O)N[C@@H](CO)C(=O)N[C@@H](CCC(=O)O)C(=O)N[C@@H](C)C(=O)N[C@@H](CCSC)C(=O)N[C@@H](CCSC)C(=O)O)[C@@H](C)CC
[2]
  IC50: 94 nM
[3]
  Activity: Non-toxic
[4]
  IC50: 156 nM
[1]
  Kd: 12 nM
[5]
  IC50: 67 nM
[6]
  IC50: 76 nM
[7]
  IC50: 136 nM
[8]
  IC50: 117 nM

## CC[C@H](C)[C@H](NC(=O)[C@@H](N)CCCNC(=N)N)C(=O)N[C@@H](CC(N)=O)C(=O)N[C@@H](CC(N)=O)C(=O)N[C@H](C(=O)N1C[C@@H](n2cc(-c3ccc(F)cc3)nn2)C[C@H]1C(=O)N[C@@H](Cc1c[nH]c2ccccc12)C(=O)N[C@@H](CO)C(=O)N[C@@H](CCC(=O)O)C(=O)N[C@@H](C)C(=O)N[C@@H](CCSC)C(=O)N[C@@H](CCSC)C(=O)O)[C@@H](C)CC
[1]
  Kd: 91 nM

## CC[C@H](C)[C@H](NC(=O)[C@@H](N)CCCNC(=N)N)C(=O)N[C@@H](CC(N)=O)C(=O)N[C@@H](CC(N)=O)C(=O)N[C@H](C(=O)N1C[C@@H](n2cc(C3=CCCCC3)nn2)C[C@H]1C(=O)N[C@@H](Cc1c[nH]c2ccccc12)C(=O)N[C@@H](CO)C(=O)N[C@@H](CCC(=O)O)C(=O)N[C@@H](C)C(=O)N[C@@H](CCSC)C(=O)N[C@@H](CCSC)C(=O)O)[C@@H](C)CC
[1]
  Kd: 98 nM

## CC[C@H](C)[C@H](NC(=O)[C@@H](N)CCCNC(=N)N)C(=O)N[C@@H](CC(N)=O)C(=O)N[C@@H](CC(N)=O)C(=O)N[C@H](C(=O)N1C[C@@H](n2cc(-c3ccc(CCc4ccccc4)cc3)nn2)C[C@H]1C(=O)N[C@@H](Cc1c[nH]c2ccccc12)C(=O)N[C@@H](CO)C(=O)N[C@@H](CCC(=O)O)C(=O)N[C@@H](C)C(=O)N[C@@H](CCSC)C(=O)N[C@@H](CCSC)C(=O)O)[C@@H](C)CC
[2]
  IC50: 129 nM
[3]
  Activity: Non-toxic
[4]
  IC50: 610000 nM
[5]
  IC50: 99 nM
[6]
  IC50: 23 nM
[7]
  IC50: 85 nM
[8]
  IC50: 65 nM

## CC[C@H](C)[C@H](NC(=O)[C@@H](N)CCCNC(=N)N)C(=O)N[C@@H](CC(N)=O)C(=O)N[C@@H](CC(N)=O)C(=O)N[C@H](C(=O)N1C[C@@H](n2cc(Cn3nnc4ccccc43)nn2)C[C@H]1C(=O)N[C@@H](Cc1c[nH]c2ccccc12)C(=O)N[C@@H](CO)C(=O)N[C@@H](CCC(=O)O)C(=O)N[C@@H](C)C(=O)N[C@@H](CCSC)C(=O)N[C@@H](CCSC)C(=O)O)[C@@H](C)CC
[1]
  Kd: 388 nM

## CC[C@H](C)[C@H](NC(=O)[C@@H](N)CCCNC(=N)N)C(=O)N[C@@H](CC(N)=O)C(=O)N[C@@H](CC(N)=O)C(=O)N[C@H](C(=O)N1C[C@@H](n2cc(-c3ccccc3CO)nn2)C[C@H]1C(=O)N[C@@H](Cc1c[nH]c2ccccc12)C(=O)N[C@@H](CO)C(=O)N[C@@H](CCC(=O)O)C(=O)N[C@@H](C)C(=O)N[C@@H](CCSC)C(=O)N[C@@H](CCSC)C(=O)O)[C@@H](C)CC
[1]
  Kd: 1930 nM

## CC[C@H](C)[C@H](NC(=O)[C@@H](N)CCCNC(=N)N)C(=O)N[C@@H](CC(N)=O)C(=O)N[C@@H](CC(N)=O)C(=O)N[C@H](C(=O)N1C[C@@H](n2cc(-c3ccc(F)c(C)c3)nn2)C[C@H]1C(=O)N[C@@H](Cc1c[nH]c2ccccc12)C(=O)N[C@@H](CO)C(=O)N[C@@H](CCC(=O)O)C(=O)N[C@@H](C)C(=O)N[C@@H](CCSC)C(=O)N[C@@H](CCSC)C(=O)O)[C@@H](C)CC
[1]
  Kd: 38 nM

## CC[C@H](C)[C@H](NC(=O)[C@@H](N)CCCNC(=N)N)C(=O)N[C@@H](CC(N)=O)C(=O)N[C@@H](CC(N)=O)C(=O)N[C@H](C(=O)N1C[C@@H](n2cc(-c3ccccc3C)nn2)C[C@H]1C(=O)N[C@@H](Cc1c[nH]c2ccccc12)C(=O)N[C@@H](CO)C(=O)N[C@@H](CCC(=O)O)C(=O)N[C@@H](C)C(=O)N[C@@H](CCSC)C(=O)N[C@@H](CCSC)C(=O)O)[C@@H](C)CC
[1]
  Kd: 128 nM

## CC[C@H](C)[C@H](NC(=O)[C@@H](N)CCCNC(=N)N)C(=O)N[C@@H](CC(N)=O)C(=O)N[C@@H](CC(N)=O)C(=O)N[C@H](C(=O)N1C[C@@H](n2cc(CSc3ccccc3)nn2)C[C@H]1C(=O)N[C@@H](Cc1c[nH]c2ccccc12)C(=O)N[C@@H](CO)C(=O)N[C@@H](CCC(=O)O)C(=O)N[C@@H](C)C(=O)N[C@@H](CCSC)C(=O)N[C@@H](CCSC)C(=O)O)[C@@H](C)CC
[1]
  Kd: 115 nM

## CC[C@H](C)[C@H](NC(=O)[C@@H](N)CCCNC(=N)N)C(=O)N[C@@H](CC(N)=O)C(=O)N[C@@H](CC(N)=O)C(=O)N[C@H](C(=O)N1C[C@@H](n2cc(-c3ccccc3N)nn2)C[C@H]1C(=O)N[C@@H](Cc1c[nH]c2ccccc12)C(=O)N[C@@H](CO)C(=O)N[C@@H](CCC(=O)O)C(=O)N[C@@H](C)C(=O)N[C@@H](CCSC)C(=O)N[C@@H](CCSC)C(=O)O)[C@@H](C)CC
[1]
  Kd: 25000 nM

## CC[C@H](C)[C@H](NC(=O)[C@@H](N)CCCNC(=N)N)C(=O)N[C@@H](CC(N)=O)C(=O)N[C@@H](CC(N)=O)C(=O)N[C@H](C(=O)N1C[C@@H](n2cc(-c3ccccc3OC)nn2)C[C@H]1C(=O)N[C@@H](Cc1c[nH]c2ccccc12)C(=O)N[C@@H](CO)C(=O)N[C@@H](CCC(=O)O)C(=O)N[C@@H](C)C(=O)N[C@@H](CCSC)C(=O)N[C@@H](CCSC)C(=O)O)[C@@H](C)CC
[1]
  Kd: 14000 nM
